Here are results for five compounds from ChEMBL document CHEMBL1141273, “Epicoccins A-D, epipolythiodioxopiperazines from a Cordyceps-colonizing isolate of Epicoccum nigrum” (2007).

For experiment [1], the system named is Staphylococcus aureus. The experiment can be described thus: Antimicrobial activity against Staphylococcus aureus ATCC 6538 at 100 ug/disk after 24 hrs. It counts as functional, organism-based. In a few lines: (§1)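 Bacteria grown on Mueller-Hinton agar. Paper disks (6 mm) bearing 100 µg compound placed on the agar. Plates incubated at 37 °C for 24 h and examined for a zone of inhibition.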

Experiment [2] relates to Streptococcus mutans. Nature of the experiment: Antimicrobial activity against Streptococcus mutans ATCC 25175 at 100 ug/disk after 24 hrs. It counts as functional, organism-based. Summed up:
as §1

The subject of experiment [3] is Enterococcus faecalis. The experiment can be described thus: Antimicrobial activity against Enterococcus faecalis ATCC 19433 at 100 ug/disk after 24 hrs. It counts as functional, organism-based. Summed up: as §1
Experiment [4] deals with Micrococcus luteus. The experiment can be described thus: Antimicrobial activity against Sarcina lutea CMCC B28001 at 100 ug/disk after 24 hrs. It counts as functional, organism-based. Summed up: as §1
The test system of experiment [5] is Geotrichum candidum. Nature of the experiment: Antifungal activity against Geotrichum candidum AS2.498 at 100 ug/disk after 24 hrs. It counts as functional, organism-based.
Experiment [6] deals with Candida albicans. The experiment can be described thus: Antifungal activity against Candida albicans ATCC 10231 at 100 ug/disk after 24 hrs. It counts as functional, organism-based.
Experiment [7] relates to Aspergillus fumigatus. Nature of the experiment: Antifungal activity against Aspergillus fumigatus ATCC 10894 at 100 ug/disk after 24 hrs. It counts as functional, organism-based.
For experiment [8], the system named is Bacillus subtilis. Nature of the experiment: Antimicrobial activity against Bacillus subtilis ATCC 6633 at 100 ug/disk after 24 hrs. To be noted: for zone of inhibition at 100 µg/disc: ATCC 6633, 24 h, read-out: IZ.

Activity calls are given as the source filed them. The rule behind the calls is not given here.

Turning to `O=C1C[C@H]2SS[C@@]34C[C@@H]1[C@@H]([C@H]2O)N3C(=O)[C@@]12C[C@H]3C(=O)C[C@@H](S1)[C@H](O)[C@H]3N2C4=O` [EPICOCCIN A], the outcome in experiment [1], in experiment [2], in experiment [3], in experiment [4], in experiment [5] and in experiment [6] was inactive. The result in experiment [7] was inactive. Besides, the zone of inhibition at 100 µg/disc in experiment [8] is 12 mm.

As for `O=C1C[C@@H]2SS[C@@]34C[C@@H]1[C@@H]([C@H]2O)N3C(=O)[C@@]12C[C@H]3C(=O)[C@H](S1)[C@H](O)[C@H](O)[C@H]3N2C4=O`, the outcome in experiment [1], in experiment [2], in experiment [3], in experiment [4], in experiment [5] and in experiment [6] was inactive. The outcome in experiment [7] and in experiment [8] was inactive.

On to `O=C(O)c1cn(C2CC2)c2cc(N3CCNCC3)c(F)cc2c1=O` [CIPROFLOXACIN], for which the zone of inhibition at 100 µg/disc in experiment [8] came to 28 mm.

In the case of `O=C1C[C@@H]2S[C@@]34C[C@@H]1[C@@H]([C@H]2O)N3C(=O)[C@@]12C[C@H]3C(=O)C[C@H](S1)[C@H](O)[C@H]3N2C4=O`, the outcome in experiment [1], in experiment [2], in experiment [3], in experiment [4], in experiment [5] and in experiment [6] was inactive. The result in experiment [7] and in experiment [8] was inactive.

For the compound `O=C1C[C@@H]2SS[C@@]34C[C@@H]1[C@@H]([C@H]2O)N3C(=O)[C@@]12C[C@H]3C(=O)C[C@H](SS1)[C@H](O)[C@H]3N2C4=O`, the result in experiment [1], in experiment [2], in experiment [3], in experiment [4], in experiment [5] and in experiment [6] was inactive. Besides, the result in experiment [7] and in experiment [8] was inactive.
